Results from ChEMBL document CHEMBL1944523, “Benzimidazolones: a new class of selective peroxisome proliferator-activated receptor γ (PPARγ) modulators” (J Med Chem, 2011).
Active and inactive are the calls of the source. The rule behind the calls is not given here.

Columns and labels:
[1] = test system: Rattus norvegicus; test: Dose normalized AUC in rat at 2 mg/kg, po by LC-MS/MS analysis; assay type: ADME, organism-based; set-up: dose 2 mg/kg, route oral; settings: in vivo
Method in brief: (§1)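 Rat pharmacokinetics: 2 mpk oral in 5% methylcellulose, 0.5 mpk iv in ethanol/PEG400/water (1/4/5). Blood sampled at set intervals; plasma acidified with 0.5 M formate buffer pH 3.0, acetonitrile-precipitated, quantified by LC−MS−MS against spiked control-plasma calibration curves.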

[2] = Drug uptake in db/db C57BLKS/J-m +/+ Leprdb mouse at 10 mg/kg, po qd for 10 days measured in day 11 by LC-MS/MS analysis; assay type: ADME, organism-based; set-up: dose 10 mg/kg, route oral; settings: in vivo
Method in brief: (§2)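 Male db/db (C57BLKS/J-m +/+Leprdb) mice aged 12−13 weeks, seven per group, gavaged once daily with compound in 0.25% methylcellulose vehicle. Total compound exposure measured at study end: plasma acidified with 0.5 M formate buffer pH 3.0, protein precipitated with acetonitrile, quantified by LC−MS−MS against calibration curves in control plasma.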

[3] = molecular target: T1, Peroxisome proliferator-activated receptor gamma (Homo sapiens, UniProt P37231); test: Binding affinity to human PPARgamma by scintillation proximity assay
T1 sequence (P37231 whole entry): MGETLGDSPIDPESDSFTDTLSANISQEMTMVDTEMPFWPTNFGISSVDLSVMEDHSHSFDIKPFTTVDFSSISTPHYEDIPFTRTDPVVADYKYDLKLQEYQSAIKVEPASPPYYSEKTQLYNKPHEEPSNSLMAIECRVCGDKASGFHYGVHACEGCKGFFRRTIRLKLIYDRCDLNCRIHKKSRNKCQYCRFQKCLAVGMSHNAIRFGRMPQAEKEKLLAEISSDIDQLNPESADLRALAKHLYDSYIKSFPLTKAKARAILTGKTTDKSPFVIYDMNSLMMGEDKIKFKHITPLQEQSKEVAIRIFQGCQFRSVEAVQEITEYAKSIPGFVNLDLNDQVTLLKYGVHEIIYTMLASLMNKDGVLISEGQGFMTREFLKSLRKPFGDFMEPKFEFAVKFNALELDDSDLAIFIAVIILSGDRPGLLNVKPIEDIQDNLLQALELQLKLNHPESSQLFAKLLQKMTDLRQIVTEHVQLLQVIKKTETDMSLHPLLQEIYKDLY
Method in brief: (§3)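 Scintillation proximity binding assay on PPAR receptors giving IC50; mean of three determinations.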

[4] = molecular target: T2, Peroxisome proliferator-activated receptor gamma (Homo sapiens) (UniProt P37231); test: Agonist activity at human PPARgamma expressed in COS-1 cells co-expressing with Gal4 by transactivation assay relative to rosiglitazone; assay type: functional, cell-based
T2 sequence (whole entry): T1 sequence (P37231 whole entry)
Method in brief: (§4)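 GAL4-PPAR chimeric receptor transactivation in transiently co-transfected COS-1 cells with a GAL4-responsive reporter; potency as EC50 and maximum activation expressed relative to rosiglitazone; triplicate, mean reported.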

[5] = molecular target: T1, Peroxisome proliferator-activated receptor gamma; test: Partial agonist activity at human PPARgamma LBD assessed as activation of CBP1-453 by HTRF assay; assay type: functional
[6] = Oral bioavailability in rat at 2 mg/kg by LC-MS/MS analysis; assay type: ADME, organism-based; settings: in vivo; method in brief: as §1
[7] = test system: Rattus norvegicus; test: Plasma clearance in rat at 0.5 mg/kg, iv and 2 mg/kg, po by LC-MS/MS analysis; assay type: ADME, organism-based; settings: in vivo; method in brief: as §1
[8] = molecular target: T1, Peroxisome proliferator-activated receptor gamma; test: Partial agonist activity at human PPARgamma LBD assessed as activation of PGC1 by HTRF assay; assay type: functional
[9] = molecular target: T1, Peroxisome proliferator-activated receptor gamma; test: Partial agonist activity at human PPARgamma LBD assessed as activation of Src-1 by HTRF assay; assay type: functional
[10] = test system: Mus musculus; test: Antidiabetic activity in db/db C57BLKS/J-m +/+ Leprdb mouse assessed as reduction of glucose level at 30 mg/kg, po qd for 10 days measured on 11 relative to control; assay type: functional; set-up: scale not given: the % may be the effect or the level left
Method in brief: (§5)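 Male db/db (C57BLKS/J-m +/+Leprdb) mice, 12−13 weeks old, seven per group, chow and water freely available; once-daily oral gavage in 0.25% methylcellulose vehicle for 11 days. Tail blood drawn just before next dose on days 0, 4, 7 and 11 for plasma glucose. Value is percent correction versus vehicle control; mean of n = 7; rosiglitazone 10 mpk positive control.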

[11] = molecular target: T1, Peroxisome proliferator-activated receptor gamma; test: Partial agonist activity at human PPARgamma LBD assessed as activation of PBP by HTRF assay; assay type: functional
[12] = molecular target: T3, Peroxisome proliferator-activated receptor alpha (Homo sapiens, UniProt Q07869); test: Binding affinity to human PPARalpha expressed in COS-1 by scintillation proximity assay; method in brief: as §3
T3 sequence (Q07869 whole entry): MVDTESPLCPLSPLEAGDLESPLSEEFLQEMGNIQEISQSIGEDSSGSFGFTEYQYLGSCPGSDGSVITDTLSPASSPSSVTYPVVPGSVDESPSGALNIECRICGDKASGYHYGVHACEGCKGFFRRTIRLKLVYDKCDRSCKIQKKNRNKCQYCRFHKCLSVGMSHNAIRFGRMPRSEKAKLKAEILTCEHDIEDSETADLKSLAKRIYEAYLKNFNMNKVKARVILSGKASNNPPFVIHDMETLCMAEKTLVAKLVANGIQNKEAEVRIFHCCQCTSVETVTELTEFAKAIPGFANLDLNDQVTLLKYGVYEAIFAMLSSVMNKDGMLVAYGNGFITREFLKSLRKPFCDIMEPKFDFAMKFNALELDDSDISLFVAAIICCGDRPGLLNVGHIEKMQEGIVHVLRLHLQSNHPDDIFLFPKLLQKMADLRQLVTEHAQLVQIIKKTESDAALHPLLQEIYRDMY

[13] = molecular target: T1, Peroxisome proliferator-activated receptor gamma; test: Agonist activity at human PPARgamma expressed in COS-1 cells co-expressing with Gal4 by transactivation assay; assay type: functional, cell-based; method in brief: as §4
[14] = Half life in rat at 0.5 mg/kg, iv and 2 mg/kg, po by LC-MS/MS analysis; assay type: ADME, organism-based; settings: in vivo; method in brief: as §1
[15] = molecular target: T4, Peroxisome proliferator-activated receptor delta (Homo sapiens, UniProt Q03181); test: Binding affinity to PPARdelta by scintillation proximity assay; method in brief: as §3
T4 sequence (Q03181 whole entry): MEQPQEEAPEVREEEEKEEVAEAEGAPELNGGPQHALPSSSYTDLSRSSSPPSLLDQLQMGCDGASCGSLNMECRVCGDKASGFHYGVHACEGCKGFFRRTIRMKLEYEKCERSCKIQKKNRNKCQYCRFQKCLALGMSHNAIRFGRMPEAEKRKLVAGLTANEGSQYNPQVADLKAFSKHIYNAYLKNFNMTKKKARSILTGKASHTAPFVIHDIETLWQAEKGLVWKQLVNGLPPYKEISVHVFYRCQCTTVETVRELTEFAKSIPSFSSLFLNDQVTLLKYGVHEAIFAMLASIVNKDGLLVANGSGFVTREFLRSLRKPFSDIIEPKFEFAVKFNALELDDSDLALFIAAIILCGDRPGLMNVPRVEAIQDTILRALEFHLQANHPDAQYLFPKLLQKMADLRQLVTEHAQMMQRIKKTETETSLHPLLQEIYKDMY

[16] = molecular target: T2, Peroxisome proliferator-activated receptor gamma (Homo sapiens); test: Binding affinity to human wild type PPARgamma LBD expressed in COS1 cells co-expressing GAL4 by scintillation proximity assay; assay type: cell-based; settings: COS-1
[17] = test system: COS-1; test: Binding affinity to human PPARgamma LBD Y473A mutant expressed in COS1 cells co-expressing GAL4 by scintillation proximity assay; assay type: cell-based
[18] = test system: Mus musculus; test: Antidiabetic activity in db/db C57BLKS/J-m +/+ Leprdb mouse assessed as reduction of glucose level at 10 mg/kg, po qd for 10 days measured on 11 relative to control; assay type: functional; set-up: scale not given: the % may be the effect or the level left; method in brief: as §5
[19] = test system: Mus musculus; test: Antidiabetic activity in db/db C57BLKS/J-m +/+ Leprdb mouse assessed as reduction of glucose level at 20 mg/kg, po qd for 10 days measured on 11 relative to control; assay type: functional; set-up: scale not given: the % may be the effect or the level left; method in brief: as §5
[20] = test system: Mus musculus; test: Toxicity in po dosed db/db C57BLKS/J-m +/+ Leprdb mouse assessed as increase in water content of epididymal fat pad administered qd for 10 days measured on day 11 by vaccum drying method; assay type: organism-based; settings: in vivo, 240 h
Method in brief: (§6)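 Male db/db mice, seven per group, gavaged daily in 0.25% methylcellulose; after day 11 dosing epididymal fat pads excised, weighed, vacuum centrifugal-dried over 24 h, reweighed to give water content; mean of seven determinations.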

[21] = test system: Rattus norvegicus; test: Antidiabetic activity in obese insulin resistant Zucker fa/fa rat assessed as decrease in insulin level in plasma administered qd for 7 days
[22] = test system: Rattus norvegicus; test: Antidiabetic activity in obese insulin resistant Zucker fa/fa rat assessed as decrease in triglyceride level in plasma at 1 to 100 mg/kg qd for 7 days; assay type: functional, organism-based
Method in brief: (§7)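 Obese insulin-resistant Zucker fa/fa rats (n = 8) dosed daily for 7 days with vehicle or compound. Tail-nick blood taken 1 day before dosing and 1 day after the seventh dose; plasma insulin by rat insulin RIA, free fatty acids and triglyceride by enzymatic kits per manufacturer instructions.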

[23] = AUC in db/db C57BLKS/J-m +/+ Leprdb mouse at 10 mg/kg, po qd for 10 days measured on day 11; assay type: ADME, organism-based; set-up: dose 10 mg/kg, route oral; settings: plasma; method in brief: as §2
[24] = test system: Rattus norvegicus; test: Antidiabetic activity in obese insulin resistant Zucker fa/fa rat assessed as decrease in insulin level in plasma at 1 to 100 mg/kg qd for 7 days; assay type: functional, organism-based; method in brief: as §7
[25] = test system: Rattus norvegicus; test: Antidiabetic activity in obese insulin resistant Zucker fa/fa rat assessed as decrease in free fatty acids level in plasma at 1 to 100 mg/kg qd for 7 days; assay type: functional, organism-based; method in brief: as §7
[26] = test system: Mus musculus; test: Toxicity in db/db C57BLKS/J-m +/+ Leprdb mouse assessed as increase in water content of epididymal fat pad at 10 to 50 mg/kg, po qd for 10 days measured on day 11 by vaccum drying method; assay type: organism-based; set-up: dose 10-50 mg/kg, route oral; settings: in vivo, 240 h; method in brief: as §6

Work on `COc1ccc2c(-n3c(=O)n(Cc4ccc(Cl)c(O[C@H](C)C(=O)O)c4)c4ccccc43)noc2c1` yielded an AUC/dose [1] of 1.5 µM·kg·h/mg, an AUC at 240 h [2] of 576 µM·h and an IC50 [3] of 6.9 nM. The Emax [4] was 31%, the EC50 [5] was > 50000 nM and the bioavailability [6] was 48%. For the same compound, the clearance [7] was 11.4 mL/min/kg, the EC50 [8] was 2 nM and the EC50 [9] was > 50000 nM. The Activity [10] was 39%, the EC50 [11] was 3 nM and the IC50 [12] was > 50000 nM. For the same compound, the EC50 [13] was 28.1 nM, the half-life [14] was 5 h and the IC50 [15] was > 50000 nM.
With `C[C@]1(c2cccc(Cn3c(=O)n(-c4noc5cc(Cl)ccc45)c4ccccc43)c2)OC(=O)NC1=O` the Activity [16] was “Active”, the Emax [4] was 101% and the Activity [17] was “Active”. It also gave an Activity [18] of 84%.
For `COc1ccc2c(-n3c(=O)n(Cc4cc([C@@]5(C)OC(=O)NC5=O)ccc4Cl)c4ccccc43)noc2c1`, the AUC/dose [1] was 0.8 µM·kg·h/mg, the AUC at 240 h [2] was 104 µM·h and the IC50 [3] was 9.9 nM. For the same compound, the Emax [4] was 26%, the EC50 [5] was > 50000 nM and the bioavailability [6] was 49%. The clearance [7] was 29.7 mL/min/kg, the EC50 [8] was 2 nM and the EC50 [9] was > 50000 nM. The EC50 [11] was 1820 nM, the Activity [19] was 29% and the IC50 [12] was > 50000 nM. The EC50 [13] was 9.1 nM, the half-life [14] was 3.8 h and the IC50 [15] was > 50000 nM.
In the case of `CN(CCOc1ccc(CC2SC(=O)NC2=O)cc1)c1ccccn1` (stereo not drawn) [ROSIGLITAZONE], the Activity [20] is reported as “Dose-dependent effect”, the Activity [16] is reported as “Active” and the ED50 [21] is reported as 312 µM·h. The Activity [22] was “Active”, the AUC at 240 h [23] was 220 µM·h and the Activity [17] was “inactive”. The Activity [24] was “Active”, the Activity [25] was “Active” and the Activity [18] was 60%.
For `C[C@]1(c2cccc(Cn3c(=O)n(-c4noc5cc(Cl)ccc45)c4ccccc43)c2)OC(O)=NC1=O`, the AUC/dose [1] was 1.9 µM·kg·h/mg, the AUC at 240 h [2] was 1160 µM·h and the IC50 [3] was 49.1 nM. For the same compound, the bioavailability [6] was 117%, the clearance [7] was 26.5 mL/min/kg and the IC50 [12] was > 50000 nM. The EC50 [13] was 102 nM, the half-life [14] was 3 h and the Activity [26] was “Non-toxic”. For the same compound, the IC50 [15] was > 50000 nM.
